Data set [1] has as its target T1, Histone deacetylase (Homo sapiens) (UniProt Q13547+O15379+Q9UBN7+Q92769+Q9UQL6+Q8WUI4+Q9BY41+Q96DB2+P56524+Q9UKV0+Q969S8). The data set is described as follows: Inhibition of HDAC in human HeLa cell extract at 100 uM after 15 mins by fluorescence assay. The class given is protein assay.
Data set [2] concerns the target T2, NAD-dependent protein deacetylase sirtuin-2 (Homo sapiens) (UniProt Q8IXJ6).
T2 sequence (whole entry): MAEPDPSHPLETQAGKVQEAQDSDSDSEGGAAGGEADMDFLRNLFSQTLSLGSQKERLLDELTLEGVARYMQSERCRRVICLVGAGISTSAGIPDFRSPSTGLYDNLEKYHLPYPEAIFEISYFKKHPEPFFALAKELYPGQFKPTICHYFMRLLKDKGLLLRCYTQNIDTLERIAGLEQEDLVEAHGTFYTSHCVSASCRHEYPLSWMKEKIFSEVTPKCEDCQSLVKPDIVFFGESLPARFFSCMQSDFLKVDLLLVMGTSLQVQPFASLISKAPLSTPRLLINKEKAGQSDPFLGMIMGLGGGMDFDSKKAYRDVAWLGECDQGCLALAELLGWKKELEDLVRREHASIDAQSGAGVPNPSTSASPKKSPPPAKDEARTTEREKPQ
The data set is described as follows: Modulation of sirtuin 2 (unknown origin) by thermal shift assay. An outline of the steps: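 Sirtuin 2 modulation tested by thermal shift assay.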

A short description of data set [3]: Cytotoxicity against human HepG2 cells assessed as cell viability at 15 uM after 72 hrs by Celltitre-glo assay. Format: cell-based. The settings on record: read-out: Activity.
Data set [4] in a line: Cytotoxicity against human MCF7 cells assessed as cell viability at 15 uM after 72 hrs by Celltitre-glo assay. Conditions: read-out: Activity. Format: cell-based.
Data set [5] addresses T3, Retinoic acid receptor beta (Homo sapiens) (UniProt P10826).
T3 sequence (whole entry): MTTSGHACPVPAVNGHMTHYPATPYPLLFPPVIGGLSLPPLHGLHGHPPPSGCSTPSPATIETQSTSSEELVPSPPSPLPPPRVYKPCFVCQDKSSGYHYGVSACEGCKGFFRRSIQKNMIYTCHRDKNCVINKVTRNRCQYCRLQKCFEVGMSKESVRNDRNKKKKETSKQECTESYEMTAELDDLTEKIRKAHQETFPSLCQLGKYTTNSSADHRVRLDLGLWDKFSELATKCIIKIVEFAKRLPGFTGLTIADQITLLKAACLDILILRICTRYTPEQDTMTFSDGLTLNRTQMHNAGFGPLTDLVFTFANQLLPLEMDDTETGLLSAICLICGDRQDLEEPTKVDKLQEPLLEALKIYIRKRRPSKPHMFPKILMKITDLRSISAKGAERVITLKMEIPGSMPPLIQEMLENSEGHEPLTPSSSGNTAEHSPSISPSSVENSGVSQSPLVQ
The data set is described as follows: Inhibition of RAR-beta (unknown origin) assessed as change in DNA methylation. Put shortly:
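DNA methylation changes assessed by specific PCR for RARb.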

In data set [6] the target is Histone deacetylase. The data set is described as follows: Inhibition of HDAC in human HeLa cell extract after 15 mins by fluorescence assay. Format: protein assay.
Data set [7] in a line: Cytotoxicity against human MeT-5A cells after 16 hrs by luciferase reporter gene assay. The class given is cell-based.
In data set [8] the target is T1, Histone deacetylase (Homo sapiens). Put plainly: Inhibition of HDAC in human MeT-5A cells assessed as hisone H3 acetylation after 16 hrs by BRET assay. The class given is cell-based. Put shortly: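 MeT-5A cells transfected with phRluc-C1-BrD and pEYFP-C1 histone H3, then exposed 16 h to increasing doses; BRET signal read as measure of histone H3 acetylation (rise in signal = more acetylation). SAHA used as positive control. Means ± SEM of three independent experiments.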
On the technique in general: Bioluminescence resonance energy transfer reports proximity on the nanometre scale.

The source made the active and inactive calls. No cut-off for these calls is given here.

The values below come from ChEMBL document CHEMBL3352210, “Aurones as histone deacetylase inhibitors: identification of key features” (Bioorg Med Chem Lett, 2014).

As to `COc1cccc(/C=C2\Oc3ccccc3C2=O)c1OC`, in data set [1], the inhibition (usually the share of the control response that was lost under treatment) worked out at 12%. For the same compound, the inhibition entry in data set [2] and in data set [5] was “inactive” throughout. Besides, the viability at 72 h, 15 µM turned out to be 104% in data set [3] and 94% in data set [4].
In data set [1], `O=C(O)c1ccc(/C=C2\Oc3ccccc3C2=O)cc1` showed an inhibition of 28%. In addition, the inhibition result in data set [2] and in data set [5] was “inactive” each time. Moreover, the viability at 72 h, 15 µM in data set [3] was 73%; in data set [4] it was 105%.
In data set [1], `COc1cccc(/C=C2\Oc3ccccc3C2=O)c1` [3'-METHOXY-AURONE] had an inhibition of 1%. Further, the inhibition result in data set [2] and in data set [5] was “inactive” in each case. The viability at 72 h, 15 µM turned out to be 101% in data set [3] and 89% in data set [4].
`COc1cc(OC)c2c(c1)O/C(=C\c1ccccc1OC)C2=O` returned an inhibition in data set [1] of 7%. Further, the inhibition entry in data set [2] and in data set [5] was “inactive” throughout. Moreover, the viability at 72 h, 15 µM in data set [3] came to 104%; in data set [4], 89%.
In the case of `Cc1ccc(/C=C2\Oc3ccccc3C2=O)cc1`, in data set [1], the inhibition is 5%. The inhibition result in data set [2] and in data set [5] was “inactive” each time. Also, the values for the viability at 72 h, 15 µM in data set [3] and in data set [4] were 35% and 86%, respectively.
As for `O=C(/C=C/c1ccc(Cl)cc1)c1ccccc1O`, the inhibition in data set [1] was 0%. For the same compound, the inhibition result in data set [2] and in data set [5] was “inactive” throughout. The viability at 72 h, 15 µM in data set [3] was 62%; in data set [4] it was 90%.
`COc1cccc(/C=C2\Oc3ccc(Cl)cc3C2=O)c1OC` gave an inhibition in data set [1] of 6%. Moreover, the inhibition entry in data set [2] and in data set [5] was “inactive” each time. The viability at 72 h, 15 µM in data set [3] amounted to 99%; in data set [4], 115%.
`COc1cc(OC)c2c(c1)O/C(=C\c1ccccc1Cl)C2=O`: the inhibition in data set [1] amounted to 46%. Besides, the inhibition result in data set [2] and in data set [5] was “inactive” each time. The results for the viability at 72 h, 15 µM in data set [3] and in data set [4] were 80% and 72%, respectively.
`COc1ccccc1/C=C1\Oc2ccccc2C1=O` [(Z)-2'-METHOXYAURONE] had an inhibition in data set [1] of 7%. Further, the inhibition entry in data set [2] and in data set [5] was “inactive” in each case. For the same compound, the values for the viability at 72 h, 15 µM in data set [3] and in data set [4] were 103% and 88%, respectively.
In data set [1], `O=C(O)c1ccc(/C=C2\Oc3ccc(Cl)cc3C2=O)cc1` showed an inhibition of 30%. Further, the inhibition result in data set [2] and in data set [5] was “inactive” throughout. In addition, the viability at 72 h, 15 µM amounted to 86% in data set [3] and 109% in data set [4].
In data set [1], `COc1ccc(/C=C2\Oc3ccccc3C2=O)cc1` [4'-METHOXY-AURONE] came in with an inhibition of 23%. Besides, the inhibition entry in data set [2] and in data set [5] was “inactive” each time. Besides, the viability at 72 h, 15 µM amounted to 65% in data set [3] and 88% in data set [4].
Take `COc1ccc(/C=C2\Oc3ccccc3C2=O)cc1OC` [3',4'-DIMETHOXY-AURONE]: the half-inhibitory concentration (IC50) (commonly the concentration that gives 50% inhibition) in data set [6] was 71 µM. In addition, the figures for the inhibition in data set [1] and in data set [8] were 51% and “Dose-dependent effect”, respectively. Besides, the inhibition entry in data set [2] and in data set [5] was “inactive” throughout. Further, the Activity entry in data set [7] is on record as “Dose-dependent effect”. The viability at 72 h, 15 µM came out at 114% in data set [3] and 91% in data set [4].
For `COc1ccc(/C=C2\Oc3cc(OC)cc(OC)c3C2=O)cc1` [4,4',6-TRIMETHOXY-AURONE], the inhibition in data set [1] came out at 20%. The inhibition entry in data set [2] and in data set [5] was “inactive” throughout. The viability at 72 h, 15 µM in data set [3] is 119%; in data set [4], 10%.
In the case of `Cc1ccc(/C=C/C(=O)c2ccccc2O)cc1`, the inhibition in data set [1] came to 0%. Also, the inhibition entry in data set [2] and in data set [5] was “inactive” throughout. For the same compound, the viability at 72 h, 15 µM in data set [3] was 120%; in data set [4], 96%.
In data set [1], `COc1cc(OC)c2c(c1)O/C(=C\c1ccccc1)C2=O` returned an inhibition of 27%. Besides, the inhibition entry in data set [2] and in data set [5] was “inactive” each time. Also, the viability at 72 h, 15 µM amounted to 9% in data set [3] and 73% in data set [4].
Compound `COCOc1cc(OCOC)c2c(c1)O/C(=C\c1ccc(OCOC)c(OCOC)c1)C2=O` showed a concentration for half-maximal inhibition (IC50) in data set [6] of 40 µM. In data set [1], this compound returned an inhibition of 75%. Further, the inhibition result in data set [2] and in data set [5] was “inactive” in each case. Further, the results for the viability at 72 h, 15 µM in data set [3] and in data set [4] were 7% and 21%, respectively.
In turn, `O=C1/C(=C/c2ccc(Cl)cc2)Oc2ccccc21` came in with an inhibition in data set [1] of 13%. Also, the inhibition entry in data set [2] and in data set [5] was “inactive” each time. In addition, the viability at 72 h, 15 µM was 110% in data set [3] and 85% in data set [4].
With `COc1ccc(/C=C2\Oc3ccc(Br)cc3C2=O)cc1OC`, the inhibition in data set [1] was 14%; in data set [8] it was “Dose-dependent effect”. In addition, the inhibition result in data set [2] and in data set [5] was “inactive” each time. The Activity result in data set [7] was “Dose-dependent effect”. Besides, the viability at 72 h, 15 µM in data set [3] stood at 93%; in data set [4], 108%.
